The subject of assay [1] is SNU-182. The experiment in a line: Inhibition of TGFbeta1-induced epithelial-mesenchymal transition in human SNU182 cells assessed as reduction in upregulation of Snail expression preincubated for 2 hrs followed by TGFbeta1 addition measured after 48 hrs in presence of (E)-1-(9-Ethyl-9H-carbazol-3-yl)-5-(4-hydroxy-3-methoxyphenyl)pent-1-en-3-one by Western blot method. The assay is classed as functional, cell-based. Summed up:
(§1)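 SNU182 cells pretreated 2 h with single agents (12.5 or 40 µM) or the mixture (20 and 40 µM), then stimulated with TGF-β1 5 ng/ml for 48 h. E-cadherin and Snail protein detected by Western blot, with GAPDH as loading control.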

Assay [2] has as its system SNU-182. Briefly: Inhibition of TGFbeta1-induced epithelial-mesenchymal transition in human SNU182 cells assessed as reduction in upregulation of N-cadherin expression preincubated for 2 hrs followed by TGFbeta1 addition measured after 48 hrs in presence of (E)-1-(9-Ethyl-9H-carbazol-3-yl)-5-(4-hydroxy-3-methoxyphenyl)pent-1-en-3-one by Western blot method. The assay is classed as functional, cell-based. The method, boiled down:
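Pretreatment of SNU182 cells with the mixture at 20 and 40 µM for 2 h in serum-free medium, followed by TGF-β1 5 ng/ml for 48 h. N-cadherin and Snail detected by Western blot against GAPDH.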

The test system of assay [3] is SNU-182. Briefly: Inhibition of TGFbeta1-induced epithelial-mesenchymal transition in human SNU182 cells assessed as reduction in MMP9 mRNA expression preincubated for 2 hrs followed by TGFbeta1 addition measured after 48 hrs in presence of (E)-1-(9-Ethyl-9H-carbazol-3-yl)-5-(4-hydroxy-3-methoxyphenyl)pent-1-en-3-one by qRT-PCR method. Type of assay: functional, cell-based. The method, boiled down: (§2)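 SNU182 cells pretreated 2 h with single agents (12.5 or 40 µM) or the mixture (20 or 40 µM), then TGF-β 5 ng/ml for 48 h. MMP-2 and MMP-9 mRNA measured by RT-PCR with densitometry and by qRT-PCR, fold change by the 2^-ΔΔCt method. Mean±SD of triplicates.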

In assay [4] the target is T1, NF-kappa-B inhibitor alpha (Homo sapiens) (UniProt P25963).
T1 sequence (whole entry): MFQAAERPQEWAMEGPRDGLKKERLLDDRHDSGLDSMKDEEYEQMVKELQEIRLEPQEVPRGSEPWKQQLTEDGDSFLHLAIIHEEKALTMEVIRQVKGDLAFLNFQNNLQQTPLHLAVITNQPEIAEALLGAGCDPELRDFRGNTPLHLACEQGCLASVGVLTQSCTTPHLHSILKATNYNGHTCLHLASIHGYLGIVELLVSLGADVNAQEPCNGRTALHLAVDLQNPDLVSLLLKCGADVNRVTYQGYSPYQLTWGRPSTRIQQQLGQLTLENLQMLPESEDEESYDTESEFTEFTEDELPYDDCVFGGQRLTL
Briefly: Inhibition of TGFbeta1-induced IkB-alpha phosphorylation in human SNU182 cells at 20 to 40 uM preincubated for 2 hrs followed by TGFbeta1 addition measured after 120 mins in presence of (E)-1-(9-Ethyl-9H-carbazol-3-yl)-5-(4-hydroxy-3-methoxyphenyl)pent-1-en-3-one by Western blot method. Type of assay: cell-based. The method, boiled down: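 SNU182 cells pretreated with the mixture (20 and 40 µM) for 2 h, then exposed to TGF-β1 for 120 min. IκB protein assessed by Western blot, with GAPDH loading control.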

Assay [5] is filed under the species Homo sapiens. The experiment in a line: Inhibition of TGFbeta1-induced NF-kB nuclear translocation in human SNU182 cells preincubated for 2 hrs followed by TGFbeta1 addition measured after 12 hrs in presence of (E)-1-(9-Ethyl-9H-carbazol-3-yl)-5-(4-hydroxy-3-methoxyphenyl)pent-1-en-3-one by Western blot method. Type of assay: cell-based. Summed up:
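Mixture added to SNU182 cells for 2 h before TGF-β1 for 12 h. Cytosolic and nuclear fractions analysed by Western blot for NF-κB, with COX4 as cytosolic and Lamin B1 as nuclear marker.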

Assay [6] concerns the target Mitogen-activated protein kinase; ERK1/ERK2 (Homo sapiens) (UniProt P27361+P28482). Briefly: Inhibition of TGFbeta1-induced p44/42 MAPK phosphorylation in human SNU182 cells measured after 48 hrs in presence of (E)-1-(9-Ethyl-9H-carbazol-3-yl)-5-(4-hydroxy-3-methoxyphenyl)pent-1-en-3-one by Western blot method. The assay is classed as cell-based. The method, boiled down: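 SNU182 cells incubated 48 h with TGF-β1 5 ng/ml alone or together with the mixture at 20 and 40 µM, then lysed. Phospho-p42/44 MAPK detected by Western blot, with total p42/44 MAPK as loading control.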

The species named for assay [7] is Homo sapiens. Briefly: Inhibition of TGFbeta1-induced NF-kB binding activity in human SNU182 cells at 20 to 40 uM measured after 48 hrs in presence of (E)-1-(9-Ethyl-9H-carbazol-3-yl)-5-(4-hydroxy-3-methoxyphenyl)pent-1-en-3-one by luciferase reporter gene assay. Type of assay: cell-based. Summed up: (§3)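 Cells transfected with pGL4.32-NF-κB-RE-Luc or empty pGL4.32, then treated with the mixture and/or TGF-β1. Luciferase reporter activity read. Mean±SD of triplicates.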

Assay [8] deals with SNU-182. Briefly: Growth inhibition of human SNU182 cells at <12.5 uM after 48 hrs by CCK8 assay. The assay is classed as functional, cell-based.
For assay [9], the system named is SNU-182. The experiment in a line: Growth inhibition of human SNU182 cells at <50 uM in presence of zingerone after 48 hrs by CCK8 assay. Type of assay: functional, cell-based.
Assay [10] deals with SNU-182. The experiment in a line: Growth inhibition of human SNU182 cells assessed as cell growth at 50 uM after 48 hrs by CCK8 assay relative to control. The settings on record: SNU-182, 48 h, read-out: Activity. The assay is classed as functional.
Assay [11] concerns SNU-182. Briefly: Inhibition of TGFbeta1-induced epithelial-mesenchymal transition in human SNU182 cells assessed as reduction in upregulation of Snail expression at 12.5 uM preincubated for 2 hrs followed by TGFbeta1 addition measured after 48 hrs by Western blot method. The assay is classed as functional, cell-based. The method, boiled down: as §1
Assay [12] concerns SNU-182. The experiment in a line: Inhibition of TGFbeta1-induced epithelial-mesenchymal transition in human SNU182 cells assessed as reduction in downregulation of E-cadherin expression preincubated for 2 hrs followed by TGFbeta1 addition measured after 48 hrs in presence of zingerone by Western blot method. Type of assay: functional, cell-based. Summed up: as §1
Assay [13] concerns SNU-182. The experiment in a line: Inhibition of TGFbeta1-induced epithelial-mesenchymal transition in human SNU182 cells assessed as reduction in MMP9 mRNA expression preincubated for 2 hrs followed by TGFbeta1 addition measured after 48 hrs in presence of zingerone by qRT-PCR method. Type of assay: functional, cell-based. The method, boiled down:
as §2

The test system of assay [14] is SNU-182. Briefly: Inhibition of TGFbeta1-induced epithelial-mesenchymal transition in human SNU182 cells assessed as reduction in MMP2 activity measured after 48 hrs in presence of zingerone by gelatin zymography assay. The assay is classed as functional, cell-based. The method, boiled down: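 Cells serum-starved overnight in 0.2% FBS medium, then left untreated or given TGF-β 5 ng/ml and/or the mixture for 48 h. MMP-2 and MMP-9 activity in conditioned medium determined by gelatin zymography.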

For assay [15], the species on record is Homo sapiens. The experiment in a line: Inhibition of TGFbeta1-induced NF-kB binding activity in human SNU182 cells at 20 to 40 uM measured after 48 hrs in presence of zingerone by luciferase reporter gene assay. The assay is classed as cell-based. The method, boiled down:
as §3

Molecules are shown by their SMILES. Calls of active or inactive are those of the source. The rule behind the calls is not given here.

Mitogen-activated protein kinase; ERK1/ERK2 (Homo sapiens), sequence (P27361 whole entry, looked up): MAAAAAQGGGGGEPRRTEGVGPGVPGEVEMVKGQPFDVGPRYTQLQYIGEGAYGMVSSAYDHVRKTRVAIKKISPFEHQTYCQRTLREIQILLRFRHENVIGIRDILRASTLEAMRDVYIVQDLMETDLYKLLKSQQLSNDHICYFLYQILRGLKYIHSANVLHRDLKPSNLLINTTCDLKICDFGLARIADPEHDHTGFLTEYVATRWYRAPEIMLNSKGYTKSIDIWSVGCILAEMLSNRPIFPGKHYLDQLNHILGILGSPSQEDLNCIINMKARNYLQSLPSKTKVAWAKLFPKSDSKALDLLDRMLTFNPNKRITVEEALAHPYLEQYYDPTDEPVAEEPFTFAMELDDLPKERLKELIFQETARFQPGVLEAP
Mitogen-activated protein kinase; ERK1/ERK2 (Homo sapiens), sequence (P28482 whole entry, looked up): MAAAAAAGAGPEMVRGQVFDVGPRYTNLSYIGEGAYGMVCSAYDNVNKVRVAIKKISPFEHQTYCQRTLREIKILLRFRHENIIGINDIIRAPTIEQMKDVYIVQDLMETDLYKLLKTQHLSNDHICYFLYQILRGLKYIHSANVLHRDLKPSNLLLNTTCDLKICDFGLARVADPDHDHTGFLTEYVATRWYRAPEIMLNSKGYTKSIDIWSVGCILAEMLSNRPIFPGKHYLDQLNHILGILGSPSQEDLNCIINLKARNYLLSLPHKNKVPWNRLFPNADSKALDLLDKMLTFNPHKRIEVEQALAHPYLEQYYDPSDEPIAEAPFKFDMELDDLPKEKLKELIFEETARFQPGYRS

On to `COc1cc(CCC(C)=O)ccc1O`, for which the inhibition result (in the assay on SNU-182 [1]; in the assay on SNU-182 [2]; with SNU-182 [3]; in the assay listed under Homo sapiens [5]; in [6]) was “Dose-dependent effect” throughout. In addition, the inhibition entry (in assay [4]; in the assay listed under Homo sapiens [7]) was “Active” throughout.
As to `CCn1c2ccccc2c2cc(/C=C/C(=O)CCc3ccc(O)c(OC)c3)ccc21`, the “growth inhibition (GI)” value with SNU-182 [8] and in the assay with SNU-182 [9] was “inactive” in each case. The growth at 50 µM in the assay on SNU-182 [10] was determined as 40%. In addition, in the assay on SNU-182 [11], the inhibition entry is “inactive”. The inhibition result with SNU-182 [12] and in the assay on SNU-182 [13] was “Dose-dependent effect” in each case. The inhibition entry with SNU-182 [14] and in the assay listed under Homo sapiens [15] was “Active” each time.

The values are drawn from ChEMBL document CHEMBL3992541, “Combined treatment with zingerone and its novel derivative synergistically inhibits TGF-β1 induced epithelial-mesenchymal transition, migration and invasion of human hepatocellular carcinoma cells” (2017).
